Screening results as filed in PubChem.
Hits are enriched below; roughly 1.8% of the tested compounds scored in any of these assays.
NSD2 inh: inhibitors of human histone methyltransferase NSD2. O96028. NSD2 peptide methylation, AlphaScreen, 120 min. inhibition, % at 12.5 µM. actives 0.54% (n = 310,000); in the data active means inhibition above about 50%
UHRF1 MBD2 ctr: UHRF1 methyl-DNA binding inhibition. Q96T88. UHRF1 binding to methylated oligo, TR-FRET. inhibition, % at 4.4 µM. actives 0.75% (n = 370,000). AID 687016;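 further: UHRF1 SRA domain binding a hemimethylated CpG hairpin DNA probe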
Casp6 inh: caspase-6 (human) enzyme inhibition. P55212. purified caspase-6, Z-VEID-R110 cleavage fluorescence. inhibition, % at 12.5 µM. actives 0.53% (n = 350,000);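 active means mean inhibition across replicates at least about 35%, with every replicate also reaching that limit, limit read from the data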
MBD2 inh: blocks human MBD2 binding to methylated DNA. Q9UBB5. inhibition, % at 4.4 µM. AID 686964. TR-FRET, MBD2 binding to methylated oligonucleotide. actives 0.31% (n = 370,000); in the data active means inhibition above about 13%
Target sequence (Q9UBB5 whole entry, looked up): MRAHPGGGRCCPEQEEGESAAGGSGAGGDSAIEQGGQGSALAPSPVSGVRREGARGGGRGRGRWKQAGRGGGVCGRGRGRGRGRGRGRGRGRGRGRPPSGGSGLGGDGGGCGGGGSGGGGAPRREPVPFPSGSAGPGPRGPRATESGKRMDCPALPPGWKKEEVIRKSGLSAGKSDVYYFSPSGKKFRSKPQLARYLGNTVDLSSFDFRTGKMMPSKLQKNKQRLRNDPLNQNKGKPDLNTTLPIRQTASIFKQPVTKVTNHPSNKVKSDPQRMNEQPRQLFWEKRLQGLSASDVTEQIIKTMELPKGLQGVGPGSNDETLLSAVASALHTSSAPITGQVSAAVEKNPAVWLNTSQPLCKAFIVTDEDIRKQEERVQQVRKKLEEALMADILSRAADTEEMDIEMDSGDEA
TDP2 inh: blocks human TDP2 phosphodiesterase activity. inhibition, % at 12.8 µM. recombinant TDP2, T5PNP hydrolysis, p-nitrophenol absorbance 415 nm. actives 0.34% (n = 370,000). AID 720702;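 active means inhibition above the mean of all tested compounds plus 3 SD, set per campaign, cut at about 25% in these data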
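System: recombinant human TDP2 / Amount: 120 nM TDP2 per well / Also added: 5 mM T5PNP chromogenic substrate / Doses: 12.8 µM single point, 1% DMSO / Incubation: 2 h at 37 °C / Detection: p-Nitrophenol epi absorbance / Evaluation: % inhibition relative to enzyme-containing and enzyme-free wells / Repeats: singlicate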
LEDGF integ inh: blocks HIV-1 LEDGF/p75-dependent DNA integration; TR-FRET IN-LEDGF/p75 DNA integration, Eu/Cy5; inhibition, % at 3.7 µM; actives 0.64% (n = 370,000);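 active means inhibition above the screen-wide mean plus 3 SD, cut at about 13% in these data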;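 further: signal is the Cy5 over europium emission ratio at 671 and 618 nm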
UHRF1 ctr MBD2: inhibits human UHRF1 binding to methylated oligonucleotide, MBD2 counter-screen. TR-FRET. inhibition, % at 4.4 µM. shares compounds with MBD2 inh. actives 25% (n = 1,000). AID 720530;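 further: UHRF1 SRA domain binding a labeled hemimethylated CpG hairpin DNA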
MBD2 confirm: MBD2-DBD methyl-DNA binding inhibition, TR-FRET confirmation; shares compounds with MBD2 inh; TR-FRET MBD2-DBD binding to methylated oligonucleotide; inhibition, % at 4.4 µM; actives 26% (n = 1,000); in the data active means inhibition above about 14%
A number is an active result. Unless noted, no stated cut-off is given here; in the data, active means inhibition above about 21%; inactive means the rest.

Results for CC(Sc1nnnn1C)C(=O)Nc1nc(-c2ccc(F)c(F)c2)cs1 (centres undefined) ?
NSD2 inh: inactive; UHRF1 MBD2 ctr: 27; Casp6 inh: inactive; MBD2 inh: 18; TDP2 inh: inactive; LEDGF integ inh: inactive; UHRF1 ctr MBD2: inactive; MBD2 confirm: inactive

What do the screens show for `NC(=O)NC(=O)Nc1ccccc1Cl`?
NSD2 inh: inactive; UHRF1 MBD2 ctr: inactive; MBD2 inh: inactive; TDP2 inh: inactive; LEDGF integ inh: inactive

Results for C=CC[C@@H](CC(=O)NCCO)C(=O)N[C@H](C)COC(=O)[C@@H](CC=C)Cc1ccc(F)cc1 ?
UHRF1 MBD2 ctr: inactive; Casp6 inh: inactive; MBD2 inh: 53; TDP2 inh: inactive; LEDGF integ inh: inactive; UHRF1 ctr MBD2: inactive; MBD2 confirm: inactive

What do the screens show for `COc1ccc2sc(-c3ccccc3OC)c(C#CCCO)c2c1`?
UHRF1 MBD2 ctr: inactive; Casp6 inh: inactive; MBD2 inh: 15; TDP2 inh: inactive; LEDGF integ inh: inactive; UHRF1 ctr MBD2: inactive; MBD2 confirm: inactive

What do the screens show for `C[C@@H]1CN([C@H](C)CO)C(=O)c2cccc(NC(=O)Nc3ccc4c(c3)OCO4)c2O[C@@H]1CN(C)Cc1ccc(-c2ccccc2)cc1`?
Casp6 inh: inactive

How did COc1cccc(C(=O)Nc2ccc3c(c2)C(=O)N(C)C[C@@H](OC)[C@H](C)CN(CC2CC2)[C@H](C)CO3)c1 do in these assays?
Casp6 inh: inactive

Results for COc1cc(/C=C2/C(=O)N(c3ccc(C)c(C)c3)N=C2C)cc([N+](=O)[O-])c1O ?
NSD2 inh: inactive; UHRF1 MBD2 ctr: inactive; Casp6 inh: inactive; MBD2 inh: inactive; TDP2 inh: inactive; LEDGF integ inh: inactive

What do the screens show for `Cc1c2cnn(CC(=O)Nc3c(F)c(F)cc(F)c3F)c(=O)c2c(C)n1Cc1ccccc1F`?
NSD2 inh: inactive; UHRF1 MBD2 ctr: inactive; Casp6 inh: inactive; MBD2 inh: 14; TDP2 inh: inactive; LEDGF integ inh: inactive; UHRF1 ctr MBD2: inactive; MBD2 confirm: 29

How did C[C@H]1CN([C@@H](C)CO)C(=O)CCCn2nncc2CO[C@H]1CN(C)S(=O)(=O)c1ccc(-n2cccn2)cc1 do in these assays?
UHRF1 MBD2 ctr: inactive; Casp6 inh: inactive; MBD2 inh: 16; TDP2 inh: inactive; LEDGF integ inh: inactive; UHRF1 ctr MBD2: inactive; MBD2 confirm: inactive

How did Fc1ccc(COc2cccc(CNCc3ccncc3)c2)cc1 do in these assays?
NSD2 inh: inactive; UHRF1 MBD2 ctr: inactive; Casp6 inh: inactive; MBD2 inh: 38; TDP2 inh: inactive; LEDGF integ inh: inactive; UHRF1 ctr MBD2: inactive; MBD2 confirm: inactive

What do the screens show for `Cc1ccc2sc(N(CCCN(C)C)C(=O)c3ccc(S(=O)(=O)N(C)Cc4ccccc4)cc3)nc2c1C`?
NSD2 inh: inactive; UHRF1 MBD2 ctr: inactive; Casp6 inh: inactive; MBD2 inh: 56; TDP2 inh: inactive; LEDGF integ inh: inactive; UHRF1 ctr MBD2: inactive; MBD2 confirm: inactive

How did O=C(Nc1ncc2c(n1)CC(c1cccc(Cl)c1)CC2=O)c1ccco1 (centres undefined) do in these assays?
NSD2 inh: inactive; UHRF1 MBD2 ctr: 86; Casp6 inh: inactive; MBD2 inh: 52; TDP2 inh: inactive; LEDGF integ inh: inactive; UHRF1 ctr MBD2: inactive; MBD2 confirm: inactive

How did COc1ccccc1C(=O)Nc1ccc2c(c1)C(=O)N(C)C[C@@H](OC)[C@H](C)CN(CC1CC1)[C@H](C)CO2 do in these assays?
Casp6 inh: inactive

How did C[C@H]1CCCCO[C@H](CN(C)S(=O)(=O)c2cn(C)cn2)[C@@H](C)CN([C@@H](C)CO)C(=O)c2cc(NC(=O)Nc3ccccc3)ccc2O1 do in these assays?
Casp6 inh: inactive

How did O=C(CCCCn1c(=O)c2ccccc2n(Cc2ccccc2)c1=O)NC1CCN(Cc2ccccc2)CC1 do in these assays?
NSD2 inh: inactive; UHRF1 MBD2 ctr: 27; Casp6 inh: inactive; MBD2 inh: 13; TDP2 inh: inactive; LEDGF integ inh: inactive; UHRF1 ctr MBD2: inactive; MBD2 confirm: inactive

What do the screens show for `COc1cccc(-c2oc3c(c2C(=O)OCCN2CCCCC2)C(O)CCC3)c1` (centres undefined)?
UHRF1 MBD2 ctr: inactive; Casp6 inh: inactive; MBD2 inh: inactive; TDP2 inh: inactive; LEDGF integ inh: inactive
